Results published in ChEMBL document CHEMBL1125686, “(Benzoylphenyl)piperidines: a new class of immunomodulators” (1991).

Columns and labels:
Mus musculus [1] = organism: Mus musculus; assay: Maximal proliferation induced in the presence of the mitogen-PWM ( stimulated blastogenesis) in Mice cells at a dose of 10 ug/mL; format: functional; set-up: unit not given here
Outline: (§1)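 Splenocytes from female DBA/2 mice, 6–9 weeks old; red cells lysed with cold 0.17 M NH₄Cl. Cells plated at 5 × 10⁶ cells/mL in RPMI 1640 with 5% FCS, with compound (5–80 μg/mL range) and Con A, PWM or PHA at a batch-optimized concentration. Cultured 72 h at 37 °C, 5% CO₂, with [³H]thymidine for the final 24 h, read by scintillation. Triplicate wells; mean ± SD of three cultures.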

Mus musculus [2] = assay: Percent of Thyl+ positive cells / spleen x 10 e6 in nude mice (in vivo); format: functional
Outline: (§2)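 Female nu/nu mice, 6–9 weeks old, dosed by gastric tube in 0.2 mL 2% arabic gum with 0.1% Tween-80; controls received vehicle only. Spleens taken 24 h later and splenocytes prepared. Thy1⁺ cells counted by direct FITC anti-Thy1 staining under epifluorescence. Five animals per group, mean ± SD.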

Mus musculus [3] = assay: […] induction of Thyl+ antigen expression on murine bone marrow cells at the concentration of 3.2 uM(Fraction B).(Control group); format: functional
Outline: (§3)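 Bone marrow from female C57 BL/6 mice, 5–8 weeks old, separated on a discontinuous BSA gradient. Fraction A (lowest density) and fraction B (next lowest) resuspended at 10⁶ cells/mL in HBSS with 5% BSA. Cells incubated 24 h with one compound concentration, then stained directly with FITC anti-Thy1 and counted by epifluorescence microscopy. % Thy1⁺ cells recorded for treated and control cultures.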

Mus musculus [4] = assay: Proliferation induced by the mitogen alone-Concanavalin A (control blastogenesis), in mice cells dosed at 5 ug/mL; format: functional; set-up: unit not given here; outline: as §1
Mus musculus [5] = assay: Percent of Thyl+ positive cells, in nude mice (in vivo); format: functional; outline: as §2
Mus musculus [6] = assay: […] induction of Thyl+ antigen expression on murine bone marrow cells at the concentration of 3.2 uM(Fraction B).(treated); format: functional; outline: as §3
Mus musculus [7] = organism: Mus musculus; assay: Proliferation induced by the mitogen alone-PHA (control blastogenesis), in Mice cells at a dose of 5 ug/mL; format: functional; set-up: unit not given here; outline: as §1
Mus musculus [8] = assay: […] induction of Thyl+ antigen expression on murine bone marrow cells at the concentration of 3.2 uM(Fraction A).(Control group); format: functional; outline: as §3
Mus musculus [9] = assay: Percent of restoration in nude mice (in vivo); format: functional; outline: as §2
Mus musculus [10] = organism: Mus musculus; assay: Maximal proliferation induced in the presence of the mitogen-PHA ( stimulated blastogenesis) in Mice cells at a dose of 10 ug/mL
Mus musculus [11] = assay: Maximal proliferation induced in the presence of the mitogen-Concanavalin A (stimulated blastogenesis) in mice cells dosed at 5 ug/mL; format: functional; set-up: unit not given here; outline: as §1
Mus musculus [12] = assay: Percent of restoration of T- cell markers in nude mice (in vivo); format: functional; outline: as §2
Mus musculus [13] = organism: Mus musculus; assay: Proliferation induced by the mitogen alone-PWM (control blastogenesis), in Mice cells at a dose of 10 ug/mL; format: functional; set-up: unit not given here; outline: as §1
Mus musculus [14] = assay: […] induction of Thyl+ antigen expression on murine bone marrow cells at the concentration of 3.2 uM(Fraction A).(treated); format: functional; outline: as §3
Mus musculus [15] = assay: […] induction of Thyl+ antigen expression on murine bone marrow cells at the concentration of 2.6 uM(Fraction B).(treated); format: functional; outline: as §3
Mus musculus [16] = assay: […] induction of Thyl+ antigen expression on murine bone marrow cells at the concentration of 2.6 uM(Fraction A).(treated); format: functional; outline: as §3
Mus musculus [17] = assay: […] induction of Thyl+ antigen expression on murine bone marrow cells at the concentration of 2.6 uM(Fraction A).(Control group); format: functional; outline: as §3
Mus musculus [18] = assay: […] induction of Thyl+ antigen expression on murine bone marrow cells at the concentration of 2.6 uM(Fraction B).(Control group); format: functional; outline: as §3
Mus musculus [19] = organism: Mus musculus; assay: Maximal proliferation induced in the presence of the mitogen-PWM ( stimulated blastogenesis) in Mice cells at a dose of 80 ug/mL; format: functional; set-up: unit not given here; outline: as §1
Mus musculus [20] = organism: Mus musculus; assay: Proliferation induced by the mitogen alone-PWM (control blastogenesis), in Mice cells at a dose of 80 ug/mL; format: functional; set-up: unit not given here
Outline: (§4)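 Splenocytes from female DBA/2 mice aged 6–9 weeks, red cells lysed with cold 0.17 M NH4Cl, cultured at 5 × 10⁶ cells/mL in RPMI 1640 with 5% FCS. Pokeweed mitogen added at a batch-adjusted optimal level, 72 h at 37 °C, 5% CO2. [³H]thymidine pulse for the final 24 h, then scintillation counting. Triplicates; mean ± SD of three cultures.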

Mus musculus [21] = assay: […] induction of Thyl+ antigen expression on murine bone marrow cells at the concentration of 7 uM(Fraction A).(treated)); format: functional; outline: as §3
Mus musculus [22] = organism: Mus musculus; assay: Maximal proliferation induced by the test compound in the presence of the mitogen-PHA ( stimulated blastogenesis) in Mice cells at a dose of 10 ug/mL; format: functional; outline: as §1
Mus musculus [23] = organism: Mus musculus; assay: Maximal proliferation induced in the presence of the mitogen-PWM ( stimulated blastogenesis) in Mice cells at a dose of 40 ug/mL; format: functional; set-up: unit not given here; outline: as §1
Mus musculus [24] = assay: […] induction of Thyl+ antigen expression on murine bone marrow cells at the concentration of 7 uM(Fraction B).(treated); format: functional; outline: as §3
Mus musculus [25] = organism: Mus musculus; assay: Proliferation induced by the mitogen alone-PWM (control blastogenesis), in Mice cells at a dose of 40 ug/mL; format: functional; set-up: unit not given here; outline: as §4
Mus musculus [26] = organism: Mus musculus; assay: Proliferation induced by the mitogen alone-PHA (control blastogenesis), in Mice cells at a dose of 10 ug/mL; format: functional; outline: as §1
Mus musculus [27] = assay: […] induction of Thyl+ antigen expression on murine bone marrow cells at the concentration of 7 uM(Fraction A).(Control group); format: functional; outline: as §3
Mus musculus [28] = assay: […] induction of Thyl+ antigen expression on murine bone marrow cells at the concentration of 7 uM(Fraction B).(Control group); format: functional; outline: as §3
Mus musculus [29] = assay: […] induction of Thyl+ antigen expression on murine bone marrow cells at the concentration of 2.9 uM(Fraction A).(Control group); format: functional; outline: as §3
Mus musculus [30] = assay: […] induction of Thyl+ antigen expression on murine bone marrow cells at the concentration of 2.9 uM(Fraction A).(treated); format: functional; outline: as §3
Mus musculus [31] = assay: […] induction of Thyl+ antigen expression on murine bone marrow cells at the concentration of 2.9 uM(Fraction B).(Control group); format: functional; outline: as §3
Mus musculus [32] = assay: […] induction of Thyl+ antigen expression on murine bone marrow cells at the concentration of 2.9 uM(Fraction B).(treated); format: functional; outline: as §3
Mus musculus [33] = assay: […] induction of Thyl+ antigen expression on murine bone marrow cells at the concentration of 3 uM(Fraction A).(Control group); format: functional; outline: as §3
Mus musculus [34] = assay: […] induction of Thyl+ antigen expression on murine bone marrow cells at the concentration of 3 uM(Fraction B).(Control group); format: functional; outline: as §3
Mus musculus [35] = assay: […] induction of Thyl+ antigen expression on murine bone marrow cells at the concentration of 3 uM(Fraction A).(treated); format: functional; outline: as §3
Mus musculus [36] = assay: […] induction of Thyl+ antigen expression on murine bone marrow cells at the concentration of 3 uM(Fraction B).(treated); format: functional; outline: as §3
Mus musculus [37] = assay: […] induction of Thyl+ antigen expression on murine bone marrow cells at the concentration of 2.7 uM(Fraction A).(treated); format: functional; outline: as §3
Mus musculus [38] = assay: […] induction of Thyl+ antigen expression on murine bone marrow cells at the concentration of 2.7 uM(Fraction A).(Control group); format: functional; outline: as §3
Mus musculus [39] = assay: […] induction of Thyl+ antigen expression on murine bone marrow cells at the concentration of 2.7 uM(Fraction B).(treated); format: functional; outline: as §3
Mus musculus [40] = assay: […] induction of Thyl+ antigen expression on murine bone marrow cells at the concentration of 2.7 uM(Fraction B).(Control group); format: functional; outline: as §3
Mus musculus [41] = assay: […] induction of Thyl+ antigen expression on murine bone marrow cells at the concentration of 2.5 uM(Fraction B).(Control group); format: functional; outline: as §3
Mus musculus [42] = assay: […] induction of Thyl+ antigen expression on murine bone marrow cells at the concentration of 2.5 uM(Fraction A).(Control group); format: functional; outline: as §3
Mus musculus [43] = assay: […] induction of Thyl+ antigen expression on murine bone marrow cells at the concentration of 2.5 uM(Fraction A).(treated); format: functional; outline: as §3
Mus musculus [44] = assay: […] induction of Thyl+ antigen expression on murine bone marrow cells at the concentration of 2.5 uM(Fraction B).(treated); format: functional; outline: as §3

CCCCC1CCN(c2ccc(N)cc2C(=O)c2ccc(Cl)cc2)CC1
Proliferative response (Mus musculus [1]): 81.7
Thylpositive cells/spleen (Mus musculus [2]): 2.05e+06 cells/spleen
Differentiation (Mus musculus [3]): 5.2%
Proliferative response (Mus musculus [4]): 211.8
Thylpositive cells (Mus musculus [5]): 3.5%
Differentiation (Mus musculus [6]): 6.4%
Proliferative response (Mus musculus [7]): 51.3
Differentiation (Mus musculus [8]): 3.8%
Restoration (Mus musculus [9]): 0.6%
Proliferative response (Mus musculus [10]): 59.1
Proliferative response (Mus musculus [11]): 289.2
Restoration (Mus musculus [12]): 3.6%
Proliferative response (Mus musculus [13]): 78.4
Differentiation (Mus musculus [14]): 4.2%

CC1CCCN(c2ccc(N)cc2C(=O)c2ccc(Cl)cc2)C1 (stereo unspecified)
Differentiation (Mus musculus [15]): 5%
Differentiation (Mus musculus [16]): 6.7%
Differentiation (Mus musculus [17]): 5%
Differentiation (Mus musculus [18]): 3.8%
Proliferative response (Mus musculus [4]): 124.4
Proliferative response (Mus musculus [19]): 45
Proliferative response (Mus musculus [11]): 141.6
Proliferative response (Mus musculus [20]): 41.3

CC1CCN(c2ccc(N)cc2C(=O)c2ccc(Cl)cc2)CC1
Differentiation (Mus musculus [21]): 11.5%
Proliferative response (Mus musculus [22]): 43.5
Proliferative response (Mus musculus [23]): 101.9
Differentiation (Mus musculus [24]): 11.4%
Thylpositive cells/spleen (Mus musculus [2]): 6.65e+06 cells/spleen
Proliferative response (Mus musculus [25]): 36.5
Proliferative response (Mus musculus [26]): 12.8
Proliferative response (Mus musculus [4]): 194.5
Thylpositive cells (Mus musculus [5]): 6.9%
Restoration (Mus musculus [9]): 24.5%
Differentiation (Mus musculus [27]): 5.6%
Differentiation (Mus musculus [28]): 5%
Proliferative response (Mus musculus [11]): 269.5
Restoration (Mus musculus [12]): 14.3%

CC1CCN(c2ccc(N)cc2C(=O)c2ccc(Cl)cc2)CC1C (stereo unspecified)
Proliferative response (Mus musculus [23]): 75.8
Differentiation (Mus musculus [29]): 6.1%
Proliferative response (Mus musculus [25]): 67.3
Differentiation (Mus musculus [30]): 8.8%
Differentiation (Mus musculus [31]): 6.1%
Proliferative response (Mus musculus [4]): 48.6
Differentiation (Mus musculus [32]): 3%
Proliferative response (Mus musculus [11]): 50.2

Nc1ccc(N2CCC(c3ccccc3)CC2)c(C(=O)c2ccc(Cl)cc2)c1
Proliferative response (Mus musculus [1]): 115.3
Thylpositive cells/spleen (Mus musculus [2]): 3.2e+06 cells/spleen
Differentiation (Mus musculus [33]): 3.8%
Differentiation (Mus musculus [34]): 5.2%
Differentiation (Mus musculus [35]): 7%
Proliferative response (Mus musculus [4]): 263.2
Thylpositive cells (Mus musculus [5]): 5.5%
Proliferative response (Mus musculus [7]): 59.9
Restoration (Mus musculus [9]): 7.4%
Proliferative response (Mus musculus [10]): 54.4
Proliferative response (Mus musculus [11]): 294.1
Differentiation (Mus musculus [36]): 6.4%
Restoration (Mus musculus [12]): 12.5%
Proliferative response (Mus musculus [13]): 95.7

CC1CCCCN1c1ccc(N)cc1C(=O)c1ccc(Cl)cc1 (stereo unspecified)
Proliferative response (Mus musculus [23]): 58.1
Proliferative response (Mus musculus [25]): 55.8
Differentiation (Mus musculus [37]): 6%
Proliferative response (Mus musculus [4]): 131.5
Differentiation (Mus musculus [38]): 5.6%
Differentiation (Mus musculus [39]): 4.4%
Proliferative response (Mus musculus [11]): 295
Differentiation (Mus musculus [40]): 5%

CCOC(=O)Nc1ccc(N2CCC(C)CC2)c(C(=O)c2ccc(Cl)cc2)c1
Differentiation (Mus musculus [41]): 6.1%
Thylpositive cells/spleen (Mus musculus [2]): 2.5e+06 cells/spleen
Differentiation (Mus musculus [42]): 6.1%
Proliferative response (Mus musculus [4]): 8
Thylpositive cells (Mus musculus [5]): 3.4%
Differentiation (Mus musculus [43]): 11.6%
Restoration (Mus musculus [9]): 3.3%
Proliferative response (Mus musculus [11]): 16.3
Restoration (Mus musculus [12]): 3.2%
Differentiation (Mus musculus [44]): 5.5%
